The text below walks through data of ChEMBL document CHEMBL5661979, “Pharmacological inhibition of BMK1 suppresses tumor growth through promyelocytic leukemia protein” (Cancer Cell, 2010).

Assay [1] addresses Serine/threonine-protein kinase 10 (Homo sapiens, UniProt O94804). As to the kind of experiment: Inhibition of LOK in human HeLa cells lysate pre incubated for 15 mins followed by ATP acyl phosphate probe addition and measured after 10 mins by LC-MS/MS analysis. It is filed as subcellular.
The target of another assay is PKC alpha and beta-2 (Homo sapiens, UniProt P17252+P05771). As to the kind of experiment: Inhibition of PKCalpha/beta in human HeLa cells lysate pre incubated for 15 mins followed by ATP acyl phosphate probe addition and measured after 10 mins by LC-MS/MS analysis. It is filed as subcellular.
Assay [2] has as its target DNA-dependent protein kinase catalytic subunit (Homo sapiens, UniProt P78527). As to the kind of experiment: Inhibition of PRKDC in human HeLa cells lysate pre incubated for 15 mins followed by ATP acyl phosphate probe addition and measured after 10 mins by LC-MS/MS analysis. It is filed as subcellular.
Assay [3] has as its target Serine/threonine-protein kinase SMG1 (Homo sapiens, UniProt Q96Q15). Nature of the assay: Inhibition of SMG1 in human HeLa cells lysate pre incubated for 15 mins followed by ATP acyl phosphate probe addition and measured after 10 mins by LC-MS/MS analysis. It is filed as subcellular.
The target in assay [4] is Mitogen-activated protein kinase kinase kinase 2 (Homo sapiens, UniProt Q9Y2U5). As to the kind of experiment: Inhibition of MAP3K2 in human HeLa cells lysate pre incubated for 15 mins followed by ADP acyl phosphate probe addition and measured after 10 mins by LC-MS/MS analysis. It is filed as subcellular.
In a further assay the target is RPS6KA1/RPS6KA2/RPS6KA3 (Homo sapiens, UniProt P51812+Q15349+Q15418). As to the kind of experiment: Inhibition of RSK1/2/3 in human HeLa cells lysate at 50 uM pre incubated for 15 mins followed by ADP acyl phosphate probe addition and measured after 10 mins by LC-MS/MS analysis relative to control. Conditions: time 25.0 min. It is filed as subcellular.
Assay [5] in a line: Inhibition of NEK6/7 in human HeLa cells lysate at 10 uM pre incubated for 15 mins followed by ADP acyl phosphate probe addition and measured after 10 mins by LC-MS/MS analysis relative to control. Conditions: 25 min, condition cancer.
Assay [6] deals with Mitogen-activated protein kinase kinase kinase 2 (Homo sapiens) (UniProt Q9Y2U5). Nature of the assay: Inhibition of MAP3K2 in human HeLa cells lysate at 10 uM pre incubated for 15 mins followed by ADP acyl phosphate probe addition and measured after 10 mins by LC-MS/MS analysis relative to control. It is filed as subcellular. Conditions: time 25.0 min.
The target in assay [7] is Serine/threonine-protein kinase 24 (Homo sapiens, UniProt Q9Y6E0). As to the kind of experiment: Inhibition of MST3 in human HeLa cells lysate at 2 uM pre incubated for 15 mins followed by ADP acyl phosphate probe addition and measured after 10 mins by LC-MS/MS analysis relative to control. It is filed as subcellular. Conditions: time 25.0 min.
The target in assay [8] is Phosphatidylinositol 5-phosphate 4-kinase type-2 beta (Homo sapiens) (UniProt P78356). Nature of the assay: Inhibition of PIP5K2B in human HeLa cells lysate at 50 uM pre incubated for 15 mins followed by ATP acyl phosphate probe addition and measured after 10 mins by LC-MS/MS analysis relative to control. It is filed as subcellular. Conditions: time 25.0 min.
The target in assay [9] is Mitogen-activated protein kinase 14 (Homo sapiens, UniProt Q16539). As to the kind of experiment: Inhibition of p38a in human HeLa cells lysate at 10 uM pre incubated for 15 mins followed by ATP acyl phosphate probe addition and measured after 10 mins by LC-MS/MS analysis relative to control. It is filed as subcellular. Conditions: time 25.0 min.
Assay [10] concerns the target Ribosomal protein S6 kinase beta-1 (Homo sapiens, UniProt P23443). As to the kind of experiment: Inhibition of P70S6K in human HeLa cells lysate at 10 uM pre incubated for 15 mins followed by ATP acyl phosphate probe addition and measured after 10 mins by LC-MS/MS analysis relative to control. It is filed as subcellular. Conditions: time 25.0 min.
Assay [11] deals with T1, Dual specificity mitogen-activated protein kinase kinase 4 (Homo sapiens) (UniProt P45985).
T1 sequence (whole entry): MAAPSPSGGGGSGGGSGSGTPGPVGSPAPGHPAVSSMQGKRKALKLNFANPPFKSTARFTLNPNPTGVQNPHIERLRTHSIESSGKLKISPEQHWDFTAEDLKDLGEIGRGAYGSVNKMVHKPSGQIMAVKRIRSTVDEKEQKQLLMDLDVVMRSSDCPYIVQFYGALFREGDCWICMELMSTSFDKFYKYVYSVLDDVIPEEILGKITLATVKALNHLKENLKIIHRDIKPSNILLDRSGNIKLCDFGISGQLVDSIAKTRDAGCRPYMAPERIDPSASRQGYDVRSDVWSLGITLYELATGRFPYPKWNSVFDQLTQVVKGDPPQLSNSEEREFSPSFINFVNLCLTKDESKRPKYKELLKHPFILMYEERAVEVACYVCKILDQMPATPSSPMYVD
Nature of the assay: Inhibition of MAP2K4 in human HeLa cells lysate at 10 uM pre incubated for 15 mins followed by ATP acyl phosphate probe addition and measured after 10 mins by LC-MS/MS analysis relative to control. It is filed as subcellular. Conditions: time 25.0 min.

The target of assay [12] is Cyclin-dependent kinase 2 (Homo sapiens, UniProt P24941). As to the kind of experiment: Inhibition of CDK2 in human HeLa cells lysate at 2 uM pre incubated for 15 mins followed by ATP acyl phosphate probe addition and measured after 10 mins by LC-MS/MS analysis relative to control. It is filed as subcellular. Conditions: time 25.0 min. A digest of the protocol: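 KiNativ profiling in HeLa lysate (5 mg/mL total protein). Lysate incubated 15 min with inhibitor at 50, 10, 2, 0.8 or 0 μM. ATP or ADP acylphosphate probe then added (5 μM final) and reacted 10 min. Reaction stopped with urea and analysed by targeted MS, using up to four fragment ions per kinase peptide-probe conjugate. % inhibition taken against untreated lysate. Run in duplicate.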

Assay [13] has as its target Interferon-induced, double-stranded RNA-activated protein kinase (Homo sapiens, UniProt P19525). As to the kind of experiment: Inhibition of PKR in human HeLa cells lysate at 2 uM pre incubated for 15 mins followed by ATP acyl phosphate probe addition and measured after 10 mins by LC-MS/MS analysis relative to control. It is filed as subcellular. Conditions: time 25.0 min.

Assay [14] concerns the target Hepatocyte growth factor receptor (Homo sapiens, UniProt P08581). As to the kind of experiment: Inhibition of MET in human HeLa cells lysate at 2 uM pre incubated for 15 mins followed by ATP acyl phosphate probe addition and measured after 10 mins by LC-MS/MS analysis relative to control. It is filed as subcellular. Conditions: time 25.0 min.
Assay [15] addresses T2, Serine/threonine-protein kinase 4 (Homo sapiens) (UniProt Q13043).
T2 sequence (whole entry): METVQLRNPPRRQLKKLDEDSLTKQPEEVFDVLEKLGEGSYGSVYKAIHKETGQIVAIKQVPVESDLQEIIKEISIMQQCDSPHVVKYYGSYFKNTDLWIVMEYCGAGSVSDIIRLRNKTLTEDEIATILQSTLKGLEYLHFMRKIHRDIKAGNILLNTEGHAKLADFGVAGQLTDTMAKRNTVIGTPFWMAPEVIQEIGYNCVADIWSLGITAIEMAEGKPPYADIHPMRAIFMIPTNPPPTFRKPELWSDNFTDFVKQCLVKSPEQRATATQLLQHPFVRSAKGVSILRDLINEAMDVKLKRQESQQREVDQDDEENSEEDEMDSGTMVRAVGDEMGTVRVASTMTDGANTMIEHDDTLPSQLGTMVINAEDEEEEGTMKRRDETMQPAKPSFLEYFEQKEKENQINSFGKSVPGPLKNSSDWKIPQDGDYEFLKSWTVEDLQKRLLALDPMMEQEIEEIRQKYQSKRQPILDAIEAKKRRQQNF
As to the kind of experiment: Inhibition of MST1 in human HeLa cells lysate at 2 uM pre incubated for 15 mins followed by ATP acyl phosphate probe addition and measured after 10 mins by LC-MS/MS analysis relative to control. Conditions: time 25.0 min. It is filed as subcellular.

Sequence of Serine/threonine-protein kinase SMG1 (Q96Q15 whole entry): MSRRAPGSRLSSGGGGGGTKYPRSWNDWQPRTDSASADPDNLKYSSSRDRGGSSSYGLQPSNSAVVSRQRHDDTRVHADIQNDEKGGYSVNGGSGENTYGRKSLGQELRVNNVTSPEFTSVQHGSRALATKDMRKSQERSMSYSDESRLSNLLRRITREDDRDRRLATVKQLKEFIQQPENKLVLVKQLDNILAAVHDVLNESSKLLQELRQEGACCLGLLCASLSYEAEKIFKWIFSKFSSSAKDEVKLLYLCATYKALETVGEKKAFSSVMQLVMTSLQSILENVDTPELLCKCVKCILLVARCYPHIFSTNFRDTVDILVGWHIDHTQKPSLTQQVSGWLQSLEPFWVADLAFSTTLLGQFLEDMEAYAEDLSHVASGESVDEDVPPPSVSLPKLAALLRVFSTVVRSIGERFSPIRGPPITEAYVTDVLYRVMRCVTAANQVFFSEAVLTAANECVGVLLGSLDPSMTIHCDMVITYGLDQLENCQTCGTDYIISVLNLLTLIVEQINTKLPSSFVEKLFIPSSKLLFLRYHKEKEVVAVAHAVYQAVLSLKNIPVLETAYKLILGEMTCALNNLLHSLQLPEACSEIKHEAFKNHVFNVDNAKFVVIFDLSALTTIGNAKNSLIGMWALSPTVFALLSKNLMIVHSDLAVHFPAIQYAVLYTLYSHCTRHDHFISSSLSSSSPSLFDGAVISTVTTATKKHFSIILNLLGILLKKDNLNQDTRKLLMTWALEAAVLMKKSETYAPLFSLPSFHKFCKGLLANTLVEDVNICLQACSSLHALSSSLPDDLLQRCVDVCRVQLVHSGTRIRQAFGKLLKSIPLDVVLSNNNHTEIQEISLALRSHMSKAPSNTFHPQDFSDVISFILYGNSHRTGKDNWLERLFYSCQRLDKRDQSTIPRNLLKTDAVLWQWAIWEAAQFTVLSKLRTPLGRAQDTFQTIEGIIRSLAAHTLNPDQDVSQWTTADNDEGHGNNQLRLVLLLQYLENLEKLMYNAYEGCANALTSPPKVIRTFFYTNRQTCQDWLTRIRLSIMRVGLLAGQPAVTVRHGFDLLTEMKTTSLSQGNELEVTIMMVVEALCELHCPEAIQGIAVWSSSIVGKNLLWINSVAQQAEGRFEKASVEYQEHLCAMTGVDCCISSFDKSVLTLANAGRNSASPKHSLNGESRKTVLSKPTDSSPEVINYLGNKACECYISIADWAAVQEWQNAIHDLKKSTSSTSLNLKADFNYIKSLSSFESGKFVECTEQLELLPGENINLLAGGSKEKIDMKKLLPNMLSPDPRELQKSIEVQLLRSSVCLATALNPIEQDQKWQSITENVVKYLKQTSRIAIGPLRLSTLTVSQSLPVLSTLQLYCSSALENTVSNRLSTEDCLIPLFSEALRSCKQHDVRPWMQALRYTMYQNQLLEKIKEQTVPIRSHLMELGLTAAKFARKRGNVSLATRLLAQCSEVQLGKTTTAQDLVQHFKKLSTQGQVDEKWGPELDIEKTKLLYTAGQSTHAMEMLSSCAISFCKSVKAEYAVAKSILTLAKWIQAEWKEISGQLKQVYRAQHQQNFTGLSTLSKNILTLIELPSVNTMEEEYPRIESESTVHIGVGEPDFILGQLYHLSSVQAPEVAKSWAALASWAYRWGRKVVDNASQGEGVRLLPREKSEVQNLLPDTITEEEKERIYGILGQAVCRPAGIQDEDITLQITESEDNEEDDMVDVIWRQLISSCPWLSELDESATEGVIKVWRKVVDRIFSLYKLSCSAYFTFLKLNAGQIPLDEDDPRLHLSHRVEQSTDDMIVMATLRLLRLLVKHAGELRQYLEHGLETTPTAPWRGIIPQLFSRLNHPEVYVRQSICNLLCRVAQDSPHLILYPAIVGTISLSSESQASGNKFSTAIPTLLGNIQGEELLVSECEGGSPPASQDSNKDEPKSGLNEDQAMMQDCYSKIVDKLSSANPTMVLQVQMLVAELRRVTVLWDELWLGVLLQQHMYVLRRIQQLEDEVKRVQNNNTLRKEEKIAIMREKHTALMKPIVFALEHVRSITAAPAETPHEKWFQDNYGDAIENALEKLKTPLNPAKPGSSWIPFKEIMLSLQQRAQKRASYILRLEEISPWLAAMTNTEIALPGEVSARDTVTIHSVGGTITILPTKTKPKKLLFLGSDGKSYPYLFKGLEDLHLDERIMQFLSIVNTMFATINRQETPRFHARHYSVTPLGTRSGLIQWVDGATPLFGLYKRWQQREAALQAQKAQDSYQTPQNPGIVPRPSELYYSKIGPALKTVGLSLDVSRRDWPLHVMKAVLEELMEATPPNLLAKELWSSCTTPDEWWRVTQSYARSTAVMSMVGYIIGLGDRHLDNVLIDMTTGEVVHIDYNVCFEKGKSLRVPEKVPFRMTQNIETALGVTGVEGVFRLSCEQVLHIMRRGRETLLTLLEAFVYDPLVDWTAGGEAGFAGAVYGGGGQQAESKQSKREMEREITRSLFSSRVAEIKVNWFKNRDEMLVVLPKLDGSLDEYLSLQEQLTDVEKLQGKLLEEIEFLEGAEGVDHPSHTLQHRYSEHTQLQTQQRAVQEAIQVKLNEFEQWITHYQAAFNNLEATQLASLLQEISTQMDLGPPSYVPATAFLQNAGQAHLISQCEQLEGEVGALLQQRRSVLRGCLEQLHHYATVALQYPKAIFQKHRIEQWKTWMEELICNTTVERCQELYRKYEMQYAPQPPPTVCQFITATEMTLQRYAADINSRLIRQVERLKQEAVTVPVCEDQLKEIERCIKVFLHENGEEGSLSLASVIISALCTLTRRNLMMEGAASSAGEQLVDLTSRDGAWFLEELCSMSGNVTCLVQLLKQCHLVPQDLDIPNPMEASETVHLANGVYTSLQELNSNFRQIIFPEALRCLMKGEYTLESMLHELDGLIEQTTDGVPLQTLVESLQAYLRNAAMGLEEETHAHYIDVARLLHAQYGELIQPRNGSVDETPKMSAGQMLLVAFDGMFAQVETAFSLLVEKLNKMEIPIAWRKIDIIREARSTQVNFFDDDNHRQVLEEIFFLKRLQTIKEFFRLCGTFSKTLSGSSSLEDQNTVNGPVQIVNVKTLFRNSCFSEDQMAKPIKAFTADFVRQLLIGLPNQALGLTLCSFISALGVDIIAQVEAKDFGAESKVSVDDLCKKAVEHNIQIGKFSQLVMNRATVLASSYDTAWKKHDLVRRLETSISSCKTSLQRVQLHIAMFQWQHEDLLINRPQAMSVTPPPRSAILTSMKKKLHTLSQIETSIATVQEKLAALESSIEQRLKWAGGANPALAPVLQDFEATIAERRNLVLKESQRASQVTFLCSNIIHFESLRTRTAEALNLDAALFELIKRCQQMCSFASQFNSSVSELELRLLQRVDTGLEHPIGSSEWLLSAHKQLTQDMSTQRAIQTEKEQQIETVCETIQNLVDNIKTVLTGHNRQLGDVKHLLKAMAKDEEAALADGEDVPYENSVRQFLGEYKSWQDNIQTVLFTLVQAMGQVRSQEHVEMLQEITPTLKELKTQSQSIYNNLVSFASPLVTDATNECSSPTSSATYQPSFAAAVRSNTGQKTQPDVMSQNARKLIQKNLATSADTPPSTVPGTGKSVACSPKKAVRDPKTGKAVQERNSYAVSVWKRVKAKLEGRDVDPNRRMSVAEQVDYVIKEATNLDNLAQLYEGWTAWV
Sequence of Hepatocyte growth factor receptor (P08581 whole entry): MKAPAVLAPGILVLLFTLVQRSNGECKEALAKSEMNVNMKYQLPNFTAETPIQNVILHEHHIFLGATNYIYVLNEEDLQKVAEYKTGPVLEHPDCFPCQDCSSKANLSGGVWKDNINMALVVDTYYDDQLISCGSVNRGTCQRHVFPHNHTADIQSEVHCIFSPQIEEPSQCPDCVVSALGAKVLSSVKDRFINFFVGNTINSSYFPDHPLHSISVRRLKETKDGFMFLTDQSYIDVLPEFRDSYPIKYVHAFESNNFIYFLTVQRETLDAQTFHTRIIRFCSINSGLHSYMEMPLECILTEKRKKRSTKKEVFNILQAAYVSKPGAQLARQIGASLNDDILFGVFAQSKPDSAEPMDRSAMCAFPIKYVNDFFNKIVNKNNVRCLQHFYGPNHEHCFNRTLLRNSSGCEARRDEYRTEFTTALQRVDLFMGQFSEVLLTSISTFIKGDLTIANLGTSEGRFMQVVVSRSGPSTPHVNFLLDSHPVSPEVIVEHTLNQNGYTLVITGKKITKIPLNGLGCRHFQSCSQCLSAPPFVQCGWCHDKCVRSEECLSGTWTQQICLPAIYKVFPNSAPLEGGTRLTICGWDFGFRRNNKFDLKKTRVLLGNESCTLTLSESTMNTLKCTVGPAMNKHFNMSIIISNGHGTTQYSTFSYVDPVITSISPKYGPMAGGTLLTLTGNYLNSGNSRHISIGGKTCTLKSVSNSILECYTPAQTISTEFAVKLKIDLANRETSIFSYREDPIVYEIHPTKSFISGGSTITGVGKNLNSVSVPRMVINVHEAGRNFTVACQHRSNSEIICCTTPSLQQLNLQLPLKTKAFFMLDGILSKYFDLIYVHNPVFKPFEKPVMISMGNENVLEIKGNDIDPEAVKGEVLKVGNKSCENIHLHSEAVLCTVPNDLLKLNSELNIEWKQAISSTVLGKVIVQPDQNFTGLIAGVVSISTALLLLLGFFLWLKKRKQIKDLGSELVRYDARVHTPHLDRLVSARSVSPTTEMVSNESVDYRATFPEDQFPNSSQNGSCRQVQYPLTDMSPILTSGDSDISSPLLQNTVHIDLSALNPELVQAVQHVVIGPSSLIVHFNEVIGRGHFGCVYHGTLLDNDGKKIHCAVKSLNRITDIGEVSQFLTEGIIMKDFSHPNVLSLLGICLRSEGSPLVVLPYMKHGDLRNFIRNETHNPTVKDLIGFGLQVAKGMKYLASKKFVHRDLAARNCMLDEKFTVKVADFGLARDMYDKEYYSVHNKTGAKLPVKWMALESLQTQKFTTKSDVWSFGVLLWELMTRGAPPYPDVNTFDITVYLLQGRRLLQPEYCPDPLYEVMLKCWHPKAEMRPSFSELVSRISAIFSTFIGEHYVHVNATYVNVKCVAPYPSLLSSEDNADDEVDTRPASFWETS

For orientation: IC50 means the point on the concentration scale where inhibition reaches its midpoint. Low values mean inhibition by little substance, high ones a need for much substance. By inhibition is commonly meant the relative decrease from the control value, in per cent. In the case of `CCOc1cc(N2CCC(O)CC2)ccc1Nc1ncc2c(n1)N(C)c1ccccc1C(=O)N2C`, the IC50 in assay [1] was greater than 50 µM; at PKC alpha and beta-2, greater than 50 µM; in assay [2] it was greater than 50 µM; in [3] it was greater than 50 µM; in assay [4], greater than 50 µM. The inhibition at RPS6KA1/RPS6KA2/RPS6KA3 was -2.1%; in assay [6] it was 36.2%; in assay [7] it was 3.2%; in [8] it was 6.9%; in [9] it was -4%; in [10], -9.6%. Besides, the inhibition is 3.9% in [11]; 2% in assay [12]; -2.6% in assay [13]; 38% in assay [14]; 2.2% in [15]. Further, the inhibition at 10 µM in assay [5] was -11.8%.
